Rows were chosen to be rich in hits. Some 3.5% of all compounds tested hit in one or more screens of this group.
MrgX1 antagonist: antagonists of human MrgX1 receptor, primary screen, HEK293 cells, Fluo-4 calcium flux; Mas-related G-protein coupled receptor member X1 (Homo sapiens), Q96LB2; 1.3% of 310,000 active; AID 588676, 2011; B-score at 10 µM; BAM8-22 antagonism; stronger effect = lower value;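 active = calcium-response B-score plate-corrected more than 3 library SD below zero, starting fluorescence within 5 deviations, no agonist response on first addition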;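 also: peak minus trough fluorescence over baseline after final BAM8-22 challenge near maximal dose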
Target sequence (Q96LB2 whole entry, looked up): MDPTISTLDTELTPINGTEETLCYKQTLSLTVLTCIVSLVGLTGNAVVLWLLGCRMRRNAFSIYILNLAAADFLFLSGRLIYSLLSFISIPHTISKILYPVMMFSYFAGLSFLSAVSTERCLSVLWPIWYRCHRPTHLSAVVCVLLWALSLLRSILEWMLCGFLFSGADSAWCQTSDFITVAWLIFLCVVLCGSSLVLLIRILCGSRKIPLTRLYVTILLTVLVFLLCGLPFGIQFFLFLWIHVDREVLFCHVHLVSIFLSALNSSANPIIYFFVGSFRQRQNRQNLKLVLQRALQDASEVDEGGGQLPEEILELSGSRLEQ
MrgX1 allo act: positive allosteric modulators of MrgX1, primary screen, HEK293 cells, Fluo-4 calcium flux. Mas-related G-protein coupled receptor member X1 (Homo sapiens), Q96LB2. FDSS; stronger effect = higher value. B-score at 10 µM. 0.63% of 310,000 active. AID 588675, 2011;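 active = plate-corrected calcium response at least 3 library SD above typical, normal starting fluorescence, not activating the receptor alone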;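 also: compound read alongside a low EC10 to EC30 dose of BAM8-22 agonist; peak minus trough fluorescence over baseline measured at the second addition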
MrgX1 agonist: agonists of human MrgX1 receptor, primary screen, HEK293 cells, Fluo-4 calcium flux. Mas-related G-protein coupled receptor member X1 (Homo sapiens), Q96LB2. 0.44% of 310,000 active. B-score at 10 µM. AID 588627, 2011. Fluo-4 calcium fluorescence, agonist mode; stronger effect = higher value;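 active = calcium response B-score plate-corrected fluorescence ratio at least 3 library SD, with starting fluorescence B-score inside 5 SD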
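Assay system: MrgX1-expressing HEK293 cells / Amount: fifteen thousand cells per well / Doses: test compound in the initial addition of three / Timing: cells plated overnight, dye loaded 0.5 h 37 °C, 0.5 h room temperature / Technique: kinetic calcium dye fluorescence, Fluo-4 NW / Control set: positive and negative controls per plate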
RGS4 act: RGS4 potentiators or activators, primary screen, cell-based, HEK293 M3R inducible RGS4, calcium flux. carbachol calcium flux Fluo4; stronger effect = lower value. AID 463111, 2010. B-score at 10 µM. 0.92% of 310,000 active;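 active = B-score of the integrated calcium signal more than 4 SD below the library mean, with starting fluorescence not abnormally high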;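 also: negative B-score means reduced calcium response which marks RGS4 activation or potentiation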
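Reagent: ECmax carbachol challenge; Test system: M3R-expressing HEK293 line, RGS4 induced by doxycycline; Schedule: overnight RGS4 induction, 30 min dye load 37 °C, 20 min compound RT; Detection: calcium dye Fluo4 fluorescence; Read-out: Agonist-evoked peak-minus-minimum fluorescence over baseline, integrated ratio, B score.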
RGS4 block: RGS4 inhibitors, primary screen, cell-based, HEK293 M3R inducible RGS4, calcium flux. Regulator of G-protein signaling 4 (Homo sapiens), P49798. Fluo-4 calcium flux; stronger effect = higher value; triggered by carbachol at its EC20. B-score at 10 µM. 0.45% of 310,000 active. AID 463165, 2010;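 active = B-score, a plate-corrected calcium signal, over three deviations above library mean, with baseline fluorescence within five deviations of library mean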;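 also: RGS4 expression induced by doxycycline in cells with stable M3 receptor; B-score is computed from the integrated fluorescence ratio over baseline after carbachol; higher B-score means a larger calcium signal and so more RGS4 inhibition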
Target sequence (P49798 whole entry, looked up): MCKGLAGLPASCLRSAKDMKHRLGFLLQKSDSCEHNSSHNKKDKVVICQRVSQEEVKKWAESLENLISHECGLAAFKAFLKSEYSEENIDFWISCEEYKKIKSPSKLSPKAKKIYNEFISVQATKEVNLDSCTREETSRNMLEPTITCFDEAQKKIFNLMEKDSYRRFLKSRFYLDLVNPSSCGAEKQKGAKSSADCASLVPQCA
RGS4 inh valid: enhanced carbachol calcium response, M3R/RGS4 cells, RGS4 inhibitor project, cell-based, validation screen, HEK293 M3R/RGS4, calcium flux; shares compounds with RGS4 block; carbachol calcium Fluo-4 fluorescence; carbachol added at its EC20; 0 = buffer wells, 100 = carbachol control; calcium response, % at 10 µM; 65% of 1,700 active; AID 492999, 2010;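 active = duplicate-averaged calcium response above the buffer-only control mean plus 5 SD of those controls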;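 also: integrated fluorescence ratio F max minus min over baseline F0; higher response in RGS4-induced cells means RGS4 inhibition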
RGS4 uninduced: carbachol calcium response in non-induced M3R cells, confirmation, counter-screen for RGS4 inhibitor project, cell-based, HEK293 M3R. activity (percent), % at 10 µM. AID 493000, 2010. 20% of 1,900 active. carbachol calcium Fluo-4; submaximal (EC20) carbachol stimulus; buffer wells 0%, carbachol control wells 100%. shares compounds with RGS4 block; call rule not given here;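 also: RGS4 induction absent so cells express M3R without RGS4; higher means more calcium signal and flags a non-specific hit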
M3R basal Ca ctr: second counter-screen for RGS4 inhibitors: non-induced cells without carbachol. 22% of 1,900 active. AID 493001. shares compounds with RGS4 block. HEK293 M3R/RGS4 non-induced, Fluo-4 calcium, no carbachol; normalised: buffer wells 0%, carbachol wells 100%. calcium response (agonist-mode artifact), % at 10 µM;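 active = duplicate-averaged calcium rise in uninduced cells above buffer wells' mean plus 5 SD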
Numbers without * were called inactive; i = inactive; · = not tested or not shown.

SMILES | MrgX1 antagonist | MrgX1 allo act | MrgX1 agonist | RGS4 act | RGS4 block | RGS4 inh valid | RGS4 uninduced | M3R basal Ca ctr
CCn1c(-c2ccc(N)cc2)nc2ccccc21 | i | i | i | i | i | · | · | ·
COC(=O)c1ccc(/C=C/C(=O)c2ccc(OC)c(OC)c2)cc1 | i | i | i | i | 8.9* | 7.0%* | 44%* | i
CCOc1ccc(CCNC(=O)CCNS(=O)(=O)c2ccc3c(c2)CCN3C(C)=O)cc1OCC | i | i | i | i | i | · | · | ·
COC(=O)c1ccc(NC(=S)Nc2ccc3ccccc3c2)cc1 | i | i | i | i | 7.8* | i | i | i
CSc1ccccc1NC(=S)NC1CCCCC1 | i | i | i | i | i | · | · | ·
CC(=O)Nc1ccc(NCN2C(=O)C3C4CCC(C4)C3C2=O)cc1 (stereo not drawn) | i | i | i | i | i | · | · | ·
O=c1c2ccccc2nc2n1CCS2(=O)=O | i | i | i | i | 6.2* | 26%* | i | i
Cn1cc([C@@H]2C[C@H]3CN(C4CCCC4)C(=O)[C@]34CCCN24)c(-c2ccccc2)n1 | i | i | i | i | i | · | · | ·
COc1cccc(N2CCC(N3CCN(C)C(CCO)C3)CC2)c1 (stereo not drawn) | i | i | i | i | i | · | · | ·
OC(c1cc(-c2ccc(Cl)cc2)nc2ccccc12)C1CCCCN1 (stereo not drawn) | i | i | i | i | i | · | · | ·
CO/N=C/C(c1ccc(Cl)nc1)S(=O)(=O)c1ccccc1 (stereo not drawn) | i | i | i | i | i | · | · | ·
CCN(CC)CCCN=Cc1c(-c2ccccc2)[nH]n(-c2nc3ccccc3s2)c1=O | i | i | i | i | i | · | · | ·
C/C(=N\N=C(/N)SC1CC(=O)N(c2ccc(Br)cc2)C1=O)c1cccs1 (stereo not drawn) | i | i | i | i | 11* | 37%* | 31%* | i
COc1ccc(-c2c(-c3ccc(OCC(=O)NN)cc3O)n[nH]c2C(F)(F)F)cc1 | i | i | i | i | 12* | 28%* | 29%* | i
CCOC(=O)c1sc(N2C(=O)C(O)=C(C(=O)c3ccc(C)o3)C2c2cccc([N+](=O)[O-])c2)nc1C (stereo not drawn) | i | i | i | i | 7.3* | 24%* | i | i
CC(C)Oc1ccc(C(=O)/C=C2/C(=O)Nc3ccccc32)cc1 | i | i | i | i | 5.1* | 10%* | 72%* | i
O=C(COc1cccnc1[N+](=O)[O-])NCc1ccc(F)cc1 | i | i | i | i | i | · | · | ·
Cc1ccc(CNC(=O)CN2C(=O)CSc3ccc(S(=O)(=O)N4CCC(C)CC4)cc32)cc1 | i | i | i | i | i | · | · | ·
O=C(Nc1cccnc1)c1cc2cc(Br)ccc2o1 | i | i | i | i | i | · | · | ·
CCC1=NN2C(=N)/C(=C/c3ccc(OS(=O)(=O)c4ccccc4)c(OC)c3)C(=O)N=C2S1 | i | i | i | i | i | · | · | ·
Clc1ccc(-c2nc(N3CCCCC3)nc3ccccc23)cc1 | i | i | i | i | i | · | · | ·
CCN1C=C(Cc2ccc(F)cc2)C2=C(C1)C(c1ccc(F)cc1)C(C#N)=C(N)O2 (stereo not drawn) | i | i | i | i | i | · | · | ·
O=C(CCSc1ccccc1)NC1CCCCCC1 | i | i | i | i | i | · | · | ·
N#Cc1c(-c2ccccc2)c(-c2ccccc2)nn(CC(=O)NNC(=O)Nc2ccccc2)c1=O | i | i | i | i | i | i | i | i
Cc1cc(=O)oc2c3c(cc(OCC(=O)N[C@@H](CC(C)C)C(=O)O)c12)OC(C)(C)CC3 | i | i | i | i | i | i | i | i
SMILES | MrgX1 antagonist | MrgX1 allo act | MrgX1 agonist | RGS4 act | RGS4 block | RGS4 inh valid | RGS4 uninduced | M3R basal Ca ctr
O=C(CCNc1ccc(F)cc1)c1ccco1 | i | i | i | i | 5.4* | 11%* | i | i
COc1cc2c(cc1OC)-c1cc(NC3CCCC3)nc(=O)n1CC2 | i | i | i | i | i | · | · | ·
CCOC(=O)C1CCN(Cc2cc(=O)oc3cc(C)c(Cl)cc23)CC1 | i | i | i | i | 9.3* | 5.0%* | i | i
CC(=O)c1ccc(N2CCN(C(=O)c3ccc(NC4=NC5CS(=O)(=O)CC5S4)cc3)CC2)cc1 (stereo not drawn) | i | i | i | i | i | · | · | ·
COc1cc(/C=C/[N+](=O)[O-])ccc1OCc1cccc(C(=O)O)c1 | · | · | · | i | 72* | 174%* | 57%* | 8.0%*
O=[N+]([O-])c1cc(Cl)c2cccnc2c1O | i | i | i | i | i | · | i | 134%*
CCn1cnc2cc(NCc3ccc(OC)cc3)ccc21 | i | i | i | i | i | · | · | ·
CCOC(=O)c1ccc(N2C(=O)c3n[nH]c(-c4ccco4)c3C2c2cccc([N+](=O)[O-])c2)cc1 (stereo not drawn) | i | i | i | i | 6.7* | i | i | i
O=C(O)c1cccc(NS(=O)(=O)c2cc(S(=O)(=O)c3ccc(Cl)cc3)ccc2Cl)c1 | i | i | i | i | i | · | · | ·
O=C(CCS(=O)(=O)c1ccccc1)N1CCN(c2ccccc2)CC1 | i | i | i | i | i | · | · | ·
Cc1ccc(OCCCC(=O)NC(C)c2ccccc2)cc1 (stereo not drawn) | i | i | i | i | i | · | · | ·
COc1cc(CCC(=O)NNC(=O)c2ccc(C)cc2)cc(OC)c1OC | i | i | i | i | i | · | · | ·
O=[N+]([O-])c1cc(Cl)c(O)c2ncccc12 | · | · | · | i | 6.7* | 12%* | i | i

High-throughput results from PubChem BioAssay.
